In ChEMBL document CHEMBL5058577, “EUbOPEN Chemogenomics Library 2 (Multiplex)” (2022):

Tested on: Fibroblast
Assay: Multiplex assay against human fibroblast
Assay type: toxicity, cell-based
Procedure, shortened: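 Compound was added to live cells that had been stained at seeding with Hoechst33342, BioTracker Green Microtubule Cytoskeleton Dye, MitoTracker Red and Annexin V Alexa Fluor 680, and imaging followed on a CQ1 microscope at 37°C and 5% CO2. CellPathfinder machine-learning gating divided cells into Hoechst high-intensity objects or normal cells, normal cells into healthy, pyknosed or fragmented nuclei, and pyknosed cells into mitotic or apoptotic. Tubulin, mitochondrial-mass and membrane-permeability phenotypes are per cents of healthy-nucleus cells.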

[1] = 12 h, 1 µM, compound concentration 1 uM, replicate 1
[2] = 12 h, 1 µM, compound concentration 1 uM, replicate 2
[3] = 12 h, 10 µM, compound concentration 10 uM, replicate 1
[4] = 12 h, 10 µM, compound concentration 10 uM, replicate 2
[5] = 24 h, 1 µM, compound concentration 1 uM, replicate 1
[6] = 24 h, 1 µM, compound concentration 1 uM, replicate 2
[7] = 24 h, 10 µM, compound concentration 10 uM, replicate 1
[8] = 24 h, 10 µM, compound concentration 10 uM, replicate 2
[9] = 48 h, 1 µM, compound concentration 1 uM, replicate 1
[10] = 48 h, 1 µM, compound concentration 1 uM, replicate 2
[11] = 48 h, 10 µM, compound concentration 10 uM, replicate 1
[12] = 48 h, 10 µM, compound concentration 10 uM, replicate 2

## O=C(O)Cc1ccccc1Nc1c(Cl)cccc1Cl [DICLOFENAC]
[1]
  Population Apoptotic (%): 43%
  Population Fragmented Nuclei (%): 14%
  Population Healthy Nuclei (%): 67%
  Population Hoechst High Intensity Objects (%): 0%
  Population Membrane Permeable-Phenotype (%): 1%
  Population Mitochondria Different-Phenotype (%): 6%
  Population Mitotic Cells (%): 56%
  Population Normal (%): 99%
  Population Pyknosed Nuclei (%): 17%
  Population Tubulin-Different-Phenotype (%): 25%
[2]
  Population Apoptotic (%): 33%
  Population Fragmented Nuclei (%): 25%
  Population Healthy Nuclei (%): 49%
  Population Hoechst High Intensity Objects (%): 2%
  Population Membrane Permeable-Phenotype (%): 7%
  Population Mitotic Cells (%): 66%
  Population Normal (%): 97%
  Population Pyknosed Nuclei (%): 25%
  Population Tubulin-Different-Phenotype (%): 49%
[3]
  Population Apoptotic (%): 32%
  Population Fragmented Nuclei (%): 14%
  Population Healthy Nuclei (%): 68%
  Population Hoechst High Intensity Objects (%): 0%
  Population Membrane Permeable-Phenotype (%): 0%
  Population Mitochondria Different-Phenotype (%): 5%
  Population Mitotic Cells (%): 68%
  Population Normal (%): 99%
  Population Pyknosed Nuclei (%): 17%
  Population Tubulin-Different-Phenotype (%): 24%
[4]
  Population Apoptotic (%): 38%
  Population Fragmented Nuclei (%): 36%
  Population Healthy Nuclei (%): 46%
  Population Hoechst High Intensity Objects (%): 6%
  Population Membrane Permeable-Phenotype (%): 16%
  Population Mitochondria Different-Phenotype (%): 8%
  Population Mitotic Cells (%): 61%
  Population Normal (%): 93%
  Population Tubulin-Different-Phenotype (%): 54%
[5]
  Population Apoptotic (%): 52%
  Population Fragmented Nuclei (%): 15%
  Population Healthy Nuclei (%): 66%
  Population Hoechst High Intensity Objects (%): 2%
  Population Membrane Permeable-Phenotype (%): 0%
  Population Mitochondria Different-Phenotype (%): 4%
  Population Mitotic Cells (%): 47%
  Population Normal (%): 97%
  Population Pyknosed Nuclei (%): 17%
  Population Tubulin-Different-Phenotype (%): 29%
[6]
  Population Apoptotic (%): 35%
  Population Fragmented Nuclei (%): 28%
  Population Healthy Nuclei (%): 49%
  Population Hoechst High Intensity Objects (%): 3%
  Population Membrane Permeable-Phenotype (%): 12%
  Population Mitochondria Different-Phenotype (%): 6%
  Population Mitotic Cells (%): 64%
  Population Normal (%): 96%
  Population Pyknosed Nuclei (%): 21%
  Population Tubulin-Different-Phenotype (%): 50%
[7]
  Population Apoptotic (%): 30%
  Population Fragmented Nuclei (%): 16%
  Population Healthy Nuclei (%): 68%
  Population Hoechst High Intensity Objects (%): 5%
  Population Membrane Permeable-Phenotype (%): 0%
  Population Mitochondria Different-Phenotype (%): 5%
  Population Mitotic Cells (%): 69%
  Population Normal (%): 94%
  Population Pyknosed Nuclei (%): 15%
  Population Tubulin-Different-Phenotype (%): 19%
[8]
  Population Apoptotic (%): 50%
  Population Fragmented Nuclei (%): 31%
  Population Healthy Nuclei (%): 50%
  Population Hoechst High Intensity Objects (%): 2%
  Population Membrane Permeable-Phenotype (%): 8%
  Population Mitochondria Different-Phenotype (%): 10%
  Population Mitotic Cells (%): 50%
  Population Normal (%): 97%
  Population Pyknosed Nuclei (%): 18%
  Population Tubulin-Different-Phenotype (%): 55%
[9]
  Population Apoptotic (%): 85%
  Population Fragmented Nuclei (%): 21%
  Population Healthy Nuclei (%): 61%
  Population Hoechst High Intensity Objects (%): 3%
  Population Membrane Permeable-Phenotype (%): 4%
  Population Mitochondria Different-Phenotype (%): 4%
  Population Mitotic Cells (%): 15%
  Population Normal (%): 96%
  Population Pyknosed Nuclei (%): 16%
  Population Tubulin-Different-Phenotype (%): 24%
[10]
  Population Apoptotic (%): 57%
  Population Fragmented Nuclei (%): 36%
  Population Healthy Nuclei (%): 53%
  Population Hoechst High Intensity Objects (%): 5%
  Population Mitotic Cells (%): 42%
  Population Normal (%): 94%
  Population Pyknosed Nuclei (%): 10%
  Population Tubulin-Different-Phenotype (%): 44%
[11]
  Population Apoptotic (%): 73%
  Population Fragmented Nuclei (%): 22%
  Population Healthy Nuclei (%): 65%
  Population Hoechst High Intensity Objects (%): 3%
  Population Membrane Permeable-Phenotype (%): 0%
  Population Mitochondria Different-Phenotype (%): 3%
  Population Mitotic Cells (%): 26%
  Population Normal (%): 96%
  Population Pyknosed Nuclei (%): 12%
  Population Tubulin-Different-Phenotype (%): 28%
[12]
  Population Apoptotic (%): 30%
  Population Fragmented Nuclei (%): 35%
  Population Healthy Nuclei (%): 50%
  Population Membrane Permeable-Phenotype (%): 4%
  Population Mitochondria Different-Phenotype (%): 6%
  Population Mitotic Cells (%): 69%
  Population Pyknosed Nuclei (%): 14%
  Population Tubulin-Different-Phenotype (%): 53%

## O=S(=O)(c1ccccc1)c1cnc2c(N3CCNCC3)cccc2c1 [INTEPIRDINE]
[1]
  Population Apoptotic (%): 50%
  Population Fragmented Nuclei (%): 23%
  Population Healthy Nuclei (%): 67%
  Population Hoechst High Intensity Objects (%): 3%
  Population Membrane Permeable-Phenotype (%): 0%
  Population Mitochondria Different-Phenotype (%): 2%
  Population Mitotic Cells (%): 50%
  Population Normal (%): 96%
  Population Pyknosed Nuclei (%): 9%
  Population Tubulin-Different-Phenotype (%): 26%
  Total Cell Count: 212
[2]
  Population Apoptotic (%): 34%
  Population Fragmented Nuclei (%): 28%
  Population Healthy Nuclei (%): 47%
  Population Hoechst High Intensity Objects (%): 4%
  Population Membrane Permeable-Phenotype (%): 7%
  Population Mitochondria Different-Phenotype (%): 7%
  Population Mitotic Cells (%): 65%
  Population Normal (%): 95%
  Population Pyknosed Nuclei (%): 24%
  Population Tubulin-Different-Phenotype (%): 61%
  Total Cell Count: 148
[3]
  Population Apoptotic (%): 75%
  Population Fragmented Nuclei (%): 22%
  Population Healthy Nuclei (%): 62%
  Population Hoechst High Intensity Objects (%): 1%
  Population Membrane Permeable-Phenotype (%): 1%
  Population Mitochondria Different-Phenotype (%): 8%
  Population Mitotic Cells (%): 25%
  Population Normal (%): 98%
  Population Pyknosed Nuclei (%): 14%
  Population Tubulin-Different-Phenotype (%): 44%
  Total Cell Count: 138
[4]
  Population Apoptotic (%): 61%
  Population Fragmented Nuclei (%): 43%
  Population Healthy Nuclei (%): 40%
  Population Hoechst High Intensity Objects (%): 6%
  Population Membrane Permeable-Phenotype (%): 5%
  Population Mitochondria Different-Phenotype (%): 13%
  Population Mitotic Cells (%): 38%
  Population Normal (%): 93%
  Population Pyknosed Nuclei (%): 16%
  Population Tubulin-Different-Phenotype (%): 68%
  Total Cell Count: 136
[5]
  Population Apoptotic (%): 54%
  Population Fragmented Nuclei (%): 16%
  Population Healthy Nuclei (%): 72%
  Population Hoechst High Intensity Objects (%): 5%
  Population Membrane Permeable-Phenotype (%): 2%
  Population Mitochondria Different-Phenotype (%): 4%
  Population Mitotic Cells (%): 45%
  Population Normal (%): 94%
  Population Pyknosed Nuclei (%): 10%
  Population Tubulin-Different-Phenotype (%): 28%
  Total Cell Count: 212
[6]
  Population Apoptotic (%): 41%
  Population Fragmented Nuclei (%): 32%
  Population Healthy Nuclei (%): 44%
  Population Hoechst High Intensity Objects (%): 0%
  Population Membrane Permeable-Phenotype (%): 1%
  Population Mitotic Cells (%): 58%
  Population Normal (%): 99%
  Population Pyknosed Nuclei (%): 24%
  Population Tubulin-Different-Phenotype (%): 59%
  Total Cell Count: 151
[7]
  Population Apoptotic (%): 40%
  Population Fragmented Nuclei (%): 28%
  Population Healthy Nuclei (%): 65%
  Population Hoechst High Intensity Objects (%): 1%
  Population Membrane Permeable-Phenotype (%): 0%
  Population Mitochondria Different-Phenotype (%): 7%
  Population Mitotic Cells (%): 60%
  Population Normal (%): 98%
  Population Pyknosed Nuclei (%): 6%
  Population Tubulin-Different-Phenotype (%): 50%
  Total Cell Count: 152
[8]
  Population Apoptotic (%): 91%
  Population Fragmented Nuclei (%): 39%
  Population Healthy Nuclei (%): 50%
  Population Hoechst High Intensity Objects (%): 4%
  Population Membrane Permeable-Phenotype (%): 3%
  Population Mitochondria Different-Phenotype (%): 15%
  Population Mitotic Cells (%): 8%
  Population Normal (%): 95%
  Population Pyknosed Nuclei (%): 10%
  Population Tubulin-Different-Phenotype (%): 67%
  Total Cell Count: 123
[9]
  Population Apoptotic (%): 66%
  Population Fragmented Nuclei (%): 22%
  Population Healthy Nuclei (%): 69%
  Population Hoechst High Intensity Objects (%): 5%
  Population Membrane Permeable-Phenotype (%): 0%
  Population Mitochondria Different-Phenotype (%): 2%
  Population Mitotic Cells (%): 33%
  Population Normal (%): 94%
  Population Pyknosed Nuclei (%): 7%
  Population Tubulin-Different-Phenotype (%): 34%
  Total Cell Count: 213
[10]
  Population Apoptotic (%): 52%
  Population Fragmented Nuclei (%): 39%
  Population Healthy Nuclei (%): 45%
  Population Hoechst High Intensity Objects (%): 3%
  Population Membrane Permeable-Phenotype (%): 1%
  Population Mitotic Cells (%): 48%
  Population Normal (%): 96%
  Population Pyknosed Nuclei (%): 15%
  Population Tubulin-Different-Phenotype (%): 54%
  Total Cell Count: 170
[11]
  Population Apoptotic (%): 63%
  Population Fragmented Nuclei (%): 23%
  Population Healthy Nuclei (%): 67%
  Population Hoechst High Intensity Objects (%): 3%
  Population Membrane Permeable-Phenotype (%): 1%
  Population Mitochondria Different-Phenotype (%): 15%
  Population Mitotic Cells (%): 36%
  Population Normal (%): 96%
  Population Pyknosed Nuclei (%): 8%
  Population Tubulin-Different-Phenotype (%): 47%
  Total Cell Count: 139
[12]
  Population Apoptotic (%): 40%
  Population Fragmented Nuclei (%): 48%
  Population Healthy Nuclei (%): 38%
  Population Hoechst High Intensity Objects (%): 6%
  Population Membrane Permeable-Phenotype (%): 6%
  Population Mitochondria Different-Phenotype (%): 6%
  Population Mitotic Cells (%): 60%
  Population Normal (%): 93%
  Population Pyknosed Nuclei (%): 12%
  Population Tubulin-Different-Phenotype (%): 57%
  Total Cell Count: 125
